Measured values of several laboratories.
EGFR L858R/T790M: Epidermal growth factor receptor (EGFR, Homo sapiens, UniProt P00533, L858R/T790M)
Transmembrane protease serine 6: Transmembrane protease serine 6 (Homo sapiens, UniProt Q8IU80)
Palmitoyl-protein thioesterase 1: Palmitoyl-protein thioesterase 1 (Homo sapiens, UniProt P50897)
EGFR: Epidermal growth factor receptor (EGFR, Homo sapiens, UniProt P00533)

Structure (SMILES)	target	read-out	mode	technique	tested at	measurement	result
Cc1ncc(CN2CCc3ccccc3C2)c2cc(C(=O)c3ccc4c(c3)OCCO4)oc12	EGFR L858R/T790M	enzyme activity	inhibitor	ADP detection	1 µM	inhibition	65 to 75%
N=C(N)NCCC[C@H](NC(=O)[C@H](CCC1CCCCC1)NC(=O)[C@H](Cc1cscn1)NC(=O)CCc1ccccc1)C(=O)c1nc2ccccc2s1	Transmembrane protease serine 6	enzyme activity	inhibitor	–	0.1 µM	remaining activity	5%
C=C1C(=O)O[C@H]2[C@H]1CC/C(C)=C/CC[C@@]1(C)O[C@@H]21	Palmitoyl-protein thioesterase 1	enzyme activity	inhibitor	–	125 µM	inhibition	-5.16%
Cc1ccc2c(-c3cc4c(CN5CCN(Cc6ccccn6)CC5)cnc(C)c4o3)cc(=O)oc2c1	EGFR	enzyme activity	inhibitor	ADP detection	1 µM	inhibition	60 to 80%
CCCCCCCCCCCCCCCC(=O)O	Palmitoyl-protein thioesterase 1	enzyme activity	inhibitor	–	125 µM	inhibition	42.4%
CC(C)(O)[C@H](NC(=O)[C@H](Cc1cscn1)NC(=O)CCc1ccccc1)C(=O)N[C@@H](CCCNC(=N)N)C(=O)c1nc2ccccc2s1	Transmembrane protease serine 6	enzyme activity	inhibitor	–	0.1 µM	remaining activity	96%
C=CCc1ccc(O)c(O)c1	Palmitoyl-protein thioesterase 1	enzyme activity	inhibitor	–	625 µM	inhibition	15.1%
N=C(N)NCCC[C@H](NC(=O)[C@H](Cc1ccncc1)NC(=O)[C@H](Cc1cscn1)NC(=O)CCc1ccccc1)C(=O)c1nc2ccccc2s1	Transmembrane protease serine 6	enzyme activity	inhibitor	–	0.1 µM	remaining activity	68%
COc1cc(-c2cncc3c2CN(C)Cc2cc(N4CCNCC4)ccc2-3)cc(OC)c1OC	Tyrosine-protein kinase Blk (Blk, Mus musculus, UniProt P16277)	enzyme activity	inhibitor	–	1 µM	remaining activity	64%
[H]/N=C(\N/C(=N/[H])Nc1ccc(Cl)cc1)NC(C)C	Palmitoyl-protein thioesterase 1	enzyme activity	inhibitor	–	125 µM	inhibition	-0.79%
N=C(N)NCCC[C@H](NC(=O)[C@@H](NC(=O)[C@H](Cc1cscn1)NC(=O)CCc1ccccc1)c1ccccc1)C(=O)c1nc2ccccc2s1	Transmembrane protease serine 6	enzyme activity	inhibitor	–	0.1 µM	remaining activity	6%
COc1cnc(NS(=O)(=O)c2ccc(N)cc2)nc1	Palmitoyl-protein thioesterase 1	enzyme activity	inhibitor	–	125 µM	inhibition	13.6%
CC(C)(C)C[C@H](NC(=O)[C@H](Cc1cscn1)NC(=O)CCc1ccccc1)C(=O)N[C@@H](CCCNC(=N)N)C(=O)c1nc2ccccc2s1	Transmembrane protease serine 6	enzyme activity	inhibitor	–	0.1 µM	remaining activity	3%
C=CCc1ccc(O)c(OC)c1	Palmitoyl-protein thioesterase 1	enzyme activity	inhibitor	–	834 µM	inhibition	11.7%
CNc1ncc2c(/C=C/C(=O)N3CCC(OC)CC3)nn(Cc3cccc(C(F)(F)F)c3)c2n1	Protein kinase C delta type (PRKCD, Homo sapiens, UniProt Q05655)	enzyme activity	inhibitor	radiometric	1 µM	remaining activity	99%
C/C=C\c1ccc(O)c(OC)c1	Palmitoyl-protein thioesterase 1	enzyme activity	inhibitor	–	312 µM	inhibition	22.2%
CC(C)C(C)(NC(=O)[C@H](Cc1cscn1)NC(=O)CCc1ccccc1)C(=O)N[C@@H](CCCNC(=N)N)C(=O)c1nc2ccccc2s1 (stereo partly shown)	Transmembrane protease serine 6	enzyme activity	inhibitor	–	0.1 µM	remaining activity	96%
Nc1ccc(C(=O)NCC(=O)O)cc1	Palmitoyl-protein thioesterase 1	enzyme activity	inhibitor	–	125 µM	inhibition	10.1%
C=CC(=O)N1CCC(COCC(=O)N2CCN(c3nc(-c4cnc(N)nc4C(F)F)nc(N4CCOC[C@@H]4C)n3)CC2)CC1	Serine/threonine-protein kinase B-raf (BRAF, Homo sapiens, UniProt P15056, V600E)	binding	–	competition with immobilised ligand	1 µM	remaining binding	81%
Cc1ccc2c(-c3cc4c(CNCc5ccco5)cnc(C)c4o3)cc(=O)oc2c1C	EGFR	enzyme activity	inhibitor	ADP detection	1 µM	inhibition	0 to 40%
Cc1cc([C@@H](C)Nc2ccccc2C(=O)O)c2nc(N3CCC(F)(F)CC3)c(C#N)c(=O)n2c1	Mitogen-activated protein kinase 8 (MAPK8, Homo sapiens, UniProt P45983)	binding	–	competition with immobilised ligand	10 µM	remaining binding	100%
CC(C)(C)c1ccc(C[C@H](NC(=O)[C@H](Cc2cscn2)NC(=O)CCc2ccccc2)C(=O)N[C@@H](CCCNC(=N)N)C(=O)c2nc3ccccc3s2)cc1	Transmembrane protease serine 6	enzyme activity	inhibitor	–	0.1 µM	remaining activity	98%
O=C(CCn1c(=O)ccc2ccccc21)N1CCOCC1	EGFR	enzyme activity	inhibitor	–	10 µM	inhibition	86.8%
Cc1ncc(CN2CCN(Cc3ccccn3)CC2)c2cc(C(=O)c3ccc4c(c3)OCCO4)oc12	EGFR L858R/T790M	enzyme activity	inhibitor	ADP detection	1 µM	inhibition	65 to 75%
N=C(N)NCCC[C@H](NC(=O)[C@@H]1CCCN1C(=O)[C@H](Cc1cscn1)NC(=O)CCc1ccccc1)C(=O)c1nc2ccccc2s1	Transmembrane protease serine 6	enzyme activity	inhibitor	–	0.1 µM	remaining activity	60%
